Data: ChEMBL document CHEMBL5370575, “Probing the Cytotoxic Signaling Induced by Eupenifeldin in Ovarian Cancer Models” (J Nat Prod, 2023)
Calls of active or inactive are those of the source. The rule behind the calls is not given here.

Experiments:
[1] = system: OVCAR-3; assay: Cytotoxicity against human OVCAR-3 cells assessed as inhibition of cell growth for 72 hrs by CellTiter-Blue cell viability assay; type: functional, cell-based; settings: OVCAR-3, 72 h
Outline: (§1)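 5000 cells seeded in triplicate, attached overnight, then exposed for 72 h to serial concentrations in DMSO vehicle (0.05%). Viability was read by fluorometric CellTiter-Blue. IC50 in nM comes from dose–response curves relative to DMSO control. Media: OVCAR3 in RPMI1640, OVCAR5/OVCAR8 in DMEM, hFT33 in DMEM-Ham's F12 50/50, all with 10% FBS. Data are mean ± SEM, three biological replicates.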

[2] = system: OVCAR-5; assay: Cytotoxicity against human OVCAR-5 cells assessed as inhibition of cell growth for 72 hrs by CellTiter-Blue cell viability assay; type: functional, cell-based; settings: OVCAR-5, 72 h; outline: as §1
[3] = system: OVCAR-8; assay: Cytotoxicity against human OVCAR-8 cells assessed as inhibition of cell growth for 72 hrs by CellTiter-Blue cell viability assay; type: functional, cell-based; settings: OVCAR-8, 72 h; outline: as §1
[4] = Cytotoxicity against human FT33 cells assessed as inhibition of cell growth for 72 hrs by CellTiter-Blue cell viability assay; type: toxicity, cell-based; outline: as §1
[5] = system: OVCAR-8; assay: Cytotoxicity against human OVCAR-8 cells assessed as reduction in colony formation at 10 nM incubated for 8 hrs measured after 15 days by crystal violet staining based analysis; type: functional, cell-based; settings: time 368.0 hrs
Outline: (§2)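 Seeded at 200 cells per dish, attached overnight, exposed 8 h to 10 nM (DMSO vehicle 0.1%), then grown 15 days in untreated growth medium. Colonies fixed with 4% paraformaldehyde, stained with 0.05% crystal violet, counted and normalised to vehicle. Mean ± SEM, three biological replicates, one-way ANOVA with Dunnett's test.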

[6] = system: OVCAR-5; assay: Inhibition of cell migration in human OVCAR-5 cells assessed as decrease in wound closure at 10 to 25 nM incubated for 48 hrs by wound healing assay; type: functional, cell-based; settings: dose 10-25 nM
Outline: (§3)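 Confluent monolayers scratched once, washed with PBS, then treated with 10 or 25 nM (paclitaxel 10 nM control) for 48 h. Scratch area imaged at 4× at 0 and 48 h, measured and normalised to vehicle. One-way ANOVA with Dunnett's test.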

[7] = system: OVCAR-8; assay: Inhibition of cell migration in human OVCAR-8 cells assessed as decrease in wound closure at 10 to 25 nM incubated for 48 hrs by wound healing assay; type: functional, cell-based; settings: dose 10-25 nM; outline: as §3
[8] = system: OVCAR-3; assay: Cytotoxicity against human OVCAR-3 cells assessed as reduction in colony formation at 10 nM incubated for 8 hrs measured after 15 days by crystal violet staining based analysis; type: functional, cell-based; settings: time 368.0 hrs; outline: as §2
[9] = system: OVCAR-5; assay: Cytotoxicity against human OVCAR-5 cells assessed as reduction in colony formation at 10 nM incubated for 8 hrs measured after 15 days by crystal violet staining based analysis; type: functional, cell-based; settings: time 368.0 hrs; outline: as §2
[10] = system: OVCAR-3; assay: Antitumor activity against human OVCAR-3 cells xenografted in immunodeficient NCr nu/nu mouse assessed as reduction in cell survival at 0.5 mg/kg, ip administrated once per day for 4 days measured on day 7 by MTT assay; type: functional, organism-based; settings: time 7.0 day
Outline: (§4)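 Female immunodeficient NCr nu/nu mice (6–8 weeks) carried intraperitoneal polyvinylidene fluoride hollow fibres holding OVCAR3 and OVCAR8 cells (day 0). Dosed ip once daily on days 3–6 in 2% DMSO/48% PEG300/50% H₂O diluted with H₂O. Fibres retrieved on day 7; cell viability by modified MTT assay. One-way ANOVA with Dunnett's test vs vehicle.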

[11] = system: OVCAR-8; assay: Antitumor activity against human OVCAR-8 cells xenografted in immunodeficient NCr nu/nu mouse assessed as reduction in cell survival at 0.5 mg/kg, ip administrated once per day for 4 days measured on day 7 by MTT assay; type: functional, organism-based; settings: time 7.0 day; outline: as §4
[12] = Toxicity in immunodeficient NCr nu/nu mouse xenografted with human OVCAR-8 cells assessed as change in body weight at 0.5 mg/kg, ip administrated once per day for 4 days measured measured on day 7 relative to control; type: organism-based; settings: in vivo, 168 h, time 7 day
Outline: (§5)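 Female immunodeficient NCr nu/nu mice, 6–8 weeks old, carried cells sealed in polyvinylidene fluoride hollow fibers implanted intraperitoneally on day 0. Dosing was i.p. once daily on days 3–6 in 2% DMSO:48% PEG300:50% H2O, diluted with H2O. Body weight was followed over the study, and fibers were retrieved on day 7.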

[13] = system: OVCAR-3; assay: Induction of apoptosis in human OVCAR-3 cells assessed as increase in apoptotic cells at 25 nM incubated for 48 hrs by Annexin V-FITC/propidium iodide staining based analysis; type: functional, cell-based
Outline: (§6)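 OVCAR5/OVCAR8 seeded at 175 000 and OVCAR3 at 190 000 cells per 60 mm dish, attached overnight, treated 48 h (10, 25 or 50 nM). Media and cells collected, PBS-washed, stained with annexin V-FITC/propidium iodide and read on a cell counter with gating per kit. Three biological replicates, mean ± SEM, Dunnett's test.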

[14] = system: OVCAR-8; assay: Induction of apoptosis in human OVCAR-8 cells assessed as increase in apoptotic cells at 25 nM incubated for 48 hrs by Annexin V-FITC/propidium iodide staining based analysis; type: functional, cell-based; outline: as §6
[15] = system: OVCAR-5; assay: Induction of apoptosis in human OVCAR-5 cells at 25 nM incubated for 48 hrs by Annexin V-FITC/propidium iodide staining based analysis; type: functional, cell-based; outline: as §6
[16] = system: OVCAR-3; assay: Anti-ferroptotic activity against human OVCAR-3 cells assessed as decrease in lipid peroxidation at 50 nM incubated for 24 hrs by C11-BODIPY staining based flow cytometric analysis; type: functional, cell-based
Outline: (§7)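 Cells treated 24 h with 50 nM, with or without 2 μM ferrostatin-1; lipid peroxidation read as C11-BODIPY fluorescence in the green channel by flow cytometry.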

[17] = system: OVCAR-3; assay: Anti-ferroptotic activity against human OVCAR-3 cells assessed as decrease in lipid peroxidation at 50 nM incubated for 24 hrs in presence of ferrostatin-1 by C11-BODIPY staining based flow cytometric analysis; type: functional, cell-based; outline: as §7
[18] = system: HeLa; assay: Induction of autophagy in human HeLa cells harboring eGFP-LC3 assessed as increase in LC3 puncta accumulation at 250 nM incubated for 4 hrs by Hoechst 33342 and DAPI staining based analysis; type: functional, cell-based
Outline: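 HeLa stably expressing eGFP-LC3, 384-well plates, treated 4 h with serial dilutions starting at 250 nM, fixed in 4% formaldehyde, nuclei counterstained, imaged at 10× (FITC); LC3 puncta quantified by image analysis, normalised to DMSO, dose–response fitted.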

[19] = system: HeLa; assay: Induction of autophagic flux in human HeLa cells harbouring mCherry-eGFP-LC3 assessed as increase in number of autolysosomes at 10 nM incubated for 24 hrs by Hoechst 33342 and DAPI staining based analysis; type: functional, cell-based
Outline: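 HeLa stably expressing mCherry-eGFP-LC3, 384-well plates, treated 24 h, fixed 12 min in 4% formaldehyde, nuclei stained, imaged at 10× under FITC and Texas Red filters; autolysosomes/autophagosomes quantified by high-content analysis and normalised to DMSO; chloroquine as control. Three biological replicates in duplicate.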

[20] = system: OVCAR-3; assay: Induction of autophagy in human OVCAR-3 cells assessed as reduction in cell viability at 25 nM incubated for 72 hrs in presence of bafilomycin by CellTiter-Blue Cell Viability assay; type: functional, cell-based
Outline: (§8)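 5000 cells/well attached overnight, then treated 72 h with 25 nM alone or with bafilomycin A1 (5 nM; OVCAR8 also at 1 nM); bafilomycin alone as control. Viability by CellTiter-Blue fluorescence, normalised to vehicle. One-way ANOVA with Tukey's test.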

[21] = system: OVCAR-5; assay: Induction of autophagy in human OVCAR-5 cells assessed as reduction in cell viability at 25 nM incubated for 72 hrs in presence of bafilomycin by CellTiter-Blue Cell Viability assay; type: functional, cell-based; outline: as §8
[22] = system: OVCAR-8; assay: Induction of autophagy in human OVCAR-8 cells assessed as reduction in cell viability at 25 nM incubated for 72 hrs in the presence of 1 nM bafilomycin by CellTiter-Blue Cell Viability assay; type: functional, cell-based; outline: as §8
[23] = system: OVCAR-3; assay: Induction of apoptosis in human OVCAR-3 cells assessed as increase in necrotic cells at 25 nM incubated for 48 hrs by Annexin V-FITC/propidium iodide staining based analysis; type: functional, cell-based; outline: as §6
[24] = system: OVCAR-8; assay: Induction of apoptosis in human OVCAR-8 cells assessed as increase in necrotic cells at 25 nM incubated for 48 hrs by Annexin V-FITC/propidium iodide staining based analysis; type: functional, cell-based; outline: as §6
[25] = Toxicity in immunodeficient NCr nu/nu mouse xenografted with human OVCAR-3 cells assessed as change in body weight at 0.5 mg/kg, ip administrated once per day for 4 days measured measured on day 7 relative to control; type: organism-based; settings: in vivo, 168 h, time 7 day; outline: as §5
[26] = system: OVCAR-3; assay: Induction of ferroptosis in human OVCAR-3 cells at 0.1 to 10 uM in the presence of ferrostatin-1 by CellTiterGlo assay; type: functional, cell-based; settings: dose 0.1-10 µM
Outline: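 OVCAR3 in 384-well plates (1000 cells/well), given 100 nM to 10 μM together with 2 μM ferrostatin-1, in triplicate; viability measured by CellTiter-Glo.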

[27] = system: OVCAR-3; assay: Induction of apoptosis in human OVCAR-3 cells assessed as increase in caspase-3/7 activity at 50 nM incubated for 48 hrs by fluorescent reporter assay
[28] = system: OVCAR-8; assay: Induction of apoptosis in human OVCAR-8 cells assessed as increase in caspase-3/7 activity at 50 nM incubated for 48 hrs by fluorescent reporter assay
[29] = system: OVCAR-5; assay: Induction of apoptosis in human OVCAR-5 cells assessed as increase in caspase-3/7 activity at 50 nM incubated for 48 hrs by fluorescent reporter assay
[30] = system: OVCAR-3; assay: Induction of apoptosis in human OVCAR-3 cells assessed as increase in cleaved PARP expression level at >=10 nM incubated for 72 hrs by Western blotting analysis
[31] = system: OVCAR-3; assay: Induction of apoptosis in human OVCAR-3 cells assessed as decrease in caspase-3/7 activity at 50 nM incubated for 48 hrs in presence of by ZVAD-FMK fluorescent reporter assay
[32] = system: OVCAR-8; assay: Induction of apoptosis in human OVCAR-8 cells assessed as decrease in caspase-3/7 activity at 50 nM incubated for 48 hrs in presence of by ZVAD-FMK fluorescent reporter assay
[33] = system: OVCAR-5; assay: Induction of apoptosis in human OVCAR-5 cells assessed as decrease in caspase-3/7 activity at 50 nM incubated for 48 hrs in presence of by ZVAD-FMK fluorescent reporter assay
[34] = system: OVCAR-3 (Homo sapiens); assay: Anti-ferroptotic activity against human OVCAR-3 cells assessed as decrease in lipid peroxidation at 50 nM incubated for 24 hrs by C11-BODIPY staining based flow cytometric analysis
[35] = system: OVCAR-3 (Homo sapiens); assay: Anti-ferroptotic activity against human OVCAR-3 cells assessed as decrease in lipid peroxidation at 50 nM incubated for 24 hrs in presence of ferrostatin-1 by C11-BODIPY staining based flow cytometric analysis

Cc1cc(=O)c(O)cc2c1C[C@H]1CC(C)(C)/C=C/C[C@]3(C)Oc4cc(O)c(=O)cc(C)c4C[C@H]3C[C@H](O)[C@@]1(C)O2
IC50 [1]: 9.7 nM
IC50 [2]: 11 nM
IC50 [3]: 12 nM
IC50 at 72 h [4]: 170 nM
Activity [5]: Active
inhibition [6]: Active
inhibition [7]: Active
Activity [8]: Active
Activity [9]: Active
Activity [10]: Active
Activity [11]: inactive
Activity [12]: > 12%
Activity [13]: Active
Activity [14]: Active
Activity [15]: inactive
Activity [16]: Active
Activity [17]: Active
Activity [18]: Active
Activity [19]: Active
Activity [20]: inactive
Activity [21]: inactive
Activity [22]: inactive
Activity [23]: Active
Activity [24]: Active
Activity [25]: <= 12%
Activity [26]: Active
Activity [27]: Active
Activity [28]: Active
Activity [29]: Active
Activity [30]: Active
Activity [31]: Active
Activity [32]: Active
Activity [33]: Active
Activity [34]: Active
Activity [35]: Active
